# From ChEMBL document CHEMBL1799923, “Design, synthesis, and biological activities of closantel analogues: structural promiscuity and its impact on Onchocerca volvulus” (J Med Chem, 2011)
# Calls of active or inactive are those of the source.
# Legend:
# [1] = tested on: Onchocerca ochengi; experiment: Antiparasitic activity against Onchocerca ochengi assessed as effect on microfilarial mobility at 5 ug/ml measured every 24 hrs for 120 hrs by inverted microscopic analysis; assay type: functional
# Outline: (§1)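 Microfilariae isolated from cattle skin snips; ≥15 per well cocultured on a confluent monkey kidney epithelial feeder layer in RPMI-1640 complete medium (25 mM HEPES, 5% newborn calf serum, pH 7.4) with compound, 37 °C, 5% CO2, 5 days, no medium change. Motility scored by inverted microscope every 24 h. Viability checked at 120 h. Duplicate wells. Active = 100% motility loss versus control.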
# [2] = tested on: Onchocerca ochengi; experiment: Antiparasitic activity against Onchocerca ochengi assessed as effect on microfilarial mobility at 10 ug/ml measured every 24 hrs for 120 hrs by inverted microscopic analysis; assay type: functional; outline: as §1
# [3] = target: T1, Chitinase (Onchocerca volvulus, UniProt Q25615); experiment: Inhibition of Onchocerca volvulus L3 larvae chitinase using 4-methylumbelliferyl-N,N',N''-beta-chitotrioside as a profluorescent substrate after 10 mins by fluorometric analysis
# T1 sequence (Q25615 whole entry): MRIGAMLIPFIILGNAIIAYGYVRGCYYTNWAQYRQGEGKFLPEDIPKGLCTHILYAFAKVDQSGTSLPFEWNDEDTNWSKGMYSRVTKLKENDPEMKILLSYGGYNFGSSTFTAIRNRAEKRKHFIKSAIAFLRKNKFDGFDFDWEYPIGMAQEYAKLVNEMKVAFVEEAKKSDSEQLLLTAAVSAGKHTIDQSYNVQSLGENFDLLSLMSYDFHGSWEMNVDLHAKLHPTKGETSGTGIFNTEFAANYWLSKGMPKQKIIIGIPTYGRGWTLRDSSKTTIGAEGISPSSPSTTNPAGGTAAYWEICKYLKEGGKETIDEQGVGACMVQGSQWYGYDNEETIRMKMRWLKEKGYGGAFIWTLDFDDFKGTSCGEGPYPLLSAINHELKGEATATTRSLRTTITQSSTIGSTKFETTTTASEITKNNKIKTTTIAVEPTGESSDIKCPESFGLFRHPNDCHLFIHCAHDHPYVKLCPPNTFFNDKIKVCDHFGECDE
# Outline: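 OvCHT1 (1.25 units) with 20 μM 4-methylumbelliferyl-N,N',N''-β-chitotrioside in 200 mM NaCl, 20 mM Na3PO4 (pH 6.0), 1.0 mM EDTA and 0.5% DMSO at 37 °C. Screening used 25 μM compound, with a no-compound blank. Fluorescence increase is read over 10 min (ex 350 nm, em 440 nm). Triplicate reactions.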
# [4] = tested on: HEK-293T; experiment: Protonophoric activity in human HEK293T cells assessed as mitochondrial membrane depolarization at 200 uM after 10 mins by flow cytometric analysis; assay type: functional, cell-based
# Outline: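 HEK-293T/17 cells trypsinized and resuspended at 1 × 10^6 cells/mL in PBS. Compound exposure is 10 min at 37 °C, with valinomycin as the depolarization control. JC-1 is then added for another 10 min at 37 °C. Cells are washed and analysed by flow cytometry in the green (FITC) and red (PE) channels for mitochondrial membrane polarization.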
# [5] = tested on: Onchocerca volvulus; experiment: Antiparasitic activity against Onchocerca volvulus assessed as larval toxicity at 100 uM after 6 days by using inverted microscopic analysis; assay type: functional, organism-based
# [6] = tested on: Onchocerca volvulus; experiment: Antiparasitic activity against Onchocerca volvulus assessed as inhibition of L3 to L4 larval molting at 100 uM after 6 days by using inverted microscopic analysis; assay type: functional
# Outline: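 Cryopreserved O. volvulus L3 larvae thawed at 37 °C, washed in NCTC/IMDM (1:1) with glutamine, penicillin and streptomycin, then set at […] worms per well in complete medium with 20% heat-inactivated FCS. Each well received 1.5 × 10^5 normal PBMCs; 10 wells per treatment, with DMSO and medium controls. Incubated at 37 °C in 5% CO2 for 6 days. Molting is scored by inverted microscopy as L4 larvae plus empty L3 casts.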
# [7] = tested on: Onchocerca volvulus; experiment: Antiparasitic activity against Onchocerca volvulus assessed as inhibition of L3 to L4 larval molting at 25 uM after 6 days by using inverted microscopic analysis; assay type: functional, organism-based
# Outline: (§2)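 Cryopreserved L3 thawed at 37 °C and washed. 5–10 larvae per well in complete medium with 20% heat-inactivated FCS plus 1.5 × 10^5 normal PBMCs. 10 wells per treatment. Compounds tested singly or as a 1:1 pair. DMSO and medium controls included. Incubated at 37 °C, 5% CO2. Molting scored on day 6 by inverted microscope as L4 plus empty L3 cast. Reported as percent molting.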
# [8] = tested on: HEK-293T; experiment: Protonophoric activity in human HEK293T cells assessed as mitochondrial membrane depolarization at 50 uM after 10 mins by flow cytometric analysis relative to valinomycin; assay type: functional, cell-based
# Outline: (§3)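 HEK-293T/17 cells were trypsinized and resuspended at 1 × 10^6/mL in PBS. They were exposed to 50 μM compound (valinomycin control 200 nM) for 10 min at 37 °C, then stained with the JC-1 potential probe for 10 min at 37 °C. Cells were washed and analysed by flow cytometry using FL-1 green and FL-2 red channels.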
# [9] = tested on: HEK-293T; experiment: Protonophoric activity in human HEK293T cells assessed as mitochondrial membrane depolarization at 50 uM after 10 mins by flow cytometric analysis relative to closantel; assay type: functional, cell-based; outline: as §3
# [10] = tested on: Onchocerca volvulus; experiment: Antiparasitic activity against Onchocerca volvulus assessed as inhibition of L3 to L4 larval molting at 50 uM after 6 days by using inverted microscopic analysis; assay type: functional, organism-based; outline: as §2
# [11] = tested on: HEK-293T; experiment: Protonophoric activity in human HEK293T cells assessed as mitochondrial membrane depolarization at 50 uM after 10 mins by flow cytometric analysis; assay type: functional, cell-based; outline: as §3
SMILES,motility % at 5 µg/mL [1] [%],motility % at 10 µg/mL [2] [%],IC50 [3] [nM],also measured
O=C(Nc1ccc(Cl)cc1)c1cc(I)ccc1O,100,100,,
O=C(Nc1ccc(F)cc1)c1cc(I)cc(I)c1O,100,100,880,
COc1ccc(NC(=O)c2cc(I)cc(I)c2O)cc1,100,100,8700,
O=C(Nc1ccccc1)c1cc(Cl)cc(Cl)c1O,100,25,,
Cc1ccc(NC(=O)c2cc(C(C)C)cc(C(C)C)c2O)cc1,50,25,,
O=C(Nc1ccc(Cl)cc1)c1cc(Br)cc(Br)c1O,100,35,,
Cc1ccc(NC(=O)c2cc(I)ccc2O)cc1,50,21,,
CC(C)[C@@H]1NC(=O)[C@H](C)OC(=O)[C@@H](C(C)C)NC(=O)[C@@H](C(C)C)OC(=O)[C@H](C(C)C)NC(=O)[C@H](C)OC(=O)[C@@H](C(C)C)NC(=O)[C@@H](C(C)C)OC(=O)[C@H](C(C)C)NC(=O)[C@H](C)OC(=O)[C@@H](C(C)C)NC(=O)[C@@H](C(C)C)OC1=O,,,,Activity [4]: Active
COc1ccc(NC(=O)c2cc(Br)cc(Br)c2O)cc1,100,50,5500,
Cc1ccc(NC(=O)c2cc(Cl)cc(Cl)c2O)cc1,100,50,,
Cc1ccc(NC(=O)c2cc(I)cc(I)c2O)cc1,100,100,1700,
CC(C)c1cc(C(=O)Nc2ccccc2)c(O)c(C(C)C)c1,100,50,,
COc1ccc(NC(=O)c2cc(Cl)cc(Cl)c2O)cc1,100,50,,
O=C(Nc1ccccc1)c1cc(Br)cc(Br)c1O [METABROMSALAN],100,50,,
Cc1ccc(NC(=O)c2cc(Br)cc(Br)c2O)cc1,100,100,,
COc1ccc(NC(=O)c2cc(C(C)C)cc(C(C)C)c2O)cc1,50,25,,
Cc1cc(C(C#N)c2ccc(Cl)cc2)c(Cl)cc1NC(=O)c1cc(I)cc(I)c1O (stereo not given) [CLOSANTEL],100,0,1600,Ki [3]: 468 nM; Activity [5]: inactive; inhibition at 100 µM ([6]; 144 h): 97.6%
CC(C)c1cc(C(=O)Nc2ccc(Cl)cc2)c(O)c(C(C)C)c1,100,100,,inhibition [7]: inactive; Activity [8]: Active; Activity [9]: Active; Activity [5]: inactive; inhibition [6]: Active; inhibition [10]: inactive
O=C(Nc1ccc(Cl)cc1)c1cc(Cl)cc(Cl)c1O,100,29,12400,
O=C(Nc1ccc(I)cc1)c1cc(I)cc(I)c1O,100,100,630,inhibition [7]: inactive; Activity [11]: inactive; Activity [5]: inactive; inhibition [6]: Active; inhibition [10]: inactive
CC(C)c1ccc(NC(=O)c2cc(I)cc(I)c2O)cc1,100,100,1600,
COc1ccc(NC(=O)c2cc(I)ccc2O)cc1,100,100,,
O=C(Nc1ccc(Cl)cc1)c1cc(I)cc(I)c1O,100,0,5800,
O=C(Nc1ccccc1)c1cc(I)cc(I)c1O,100,100,,
O=C(Nc1ccccc1)c1cc(I)ccc1O,100,25,,
O=C(Nc1ccc(Br)cc1)c1cc(I)cc(I)c1O,100,100,680,
